Ecoli WT growth = blocks growth of wild type E. coli BW25113; inhibition, % at 10 µM; E. coli BW25113 growth inhibition, OD600; actives 0.05% (n = 20,000); in the data active means inhibition above about 40%;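 further: bacteria exposed to compound for 20 hours at 37 °C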
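Assay system: Bacterial strain in a whole-cell growth screen | Amount: Inoculum from a 1:1000 dilution of a 1.5 h subculture | Detection: Absorbance at 615 nm as a measure of bacterial growth | Timing: 20 h exposure, 37 °C | Buffer or medium: LB plus kanamycin 50 µg/mL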
Numbers without * were called inactive. The full list was thinned out, with hits kept by preference.

SMILES	Ecoli WT growth
COCCN1C(=O)C(=O)/C(=C(/O)c2cccc(S(=O)(=O)N(C)C)c2)C12C(=O)N(C)c1ccccc12 (stereo unspecified)	4
O=C1CCCN1c1cc(Cl)ccc1Cl	-17
CCOC(=O)N1CCN(c2cc3nccnc3cc2F)CC1	-7
O=C(CCCn1c(=O)c2sccc2n(Cc2ccc(F)cc2)c1=O)NCc1ccco1	11
O=C1CC(N2CCSCC2)C(=O)N1CCc1ccccc1 (stereo unspecified)	-19
Cc1cc2nc(C3CCN(CC4COc5ccccc5O4)CC3)[nH]c2cc1C (stereo unspecified)	6
CCC(=O)c1cc(F)c(N2CCN(C(=O)Cc3ccccc3)CC2)cc1C	-17
CCN1CCN(c2cc3c(cc2F)c(=O)c(C(=O)O)cn3C2CC2)CC1	72*
COc1cc2c(cc1OC)C(c1cc(OC)c(OC)c(OC)c1)NCC2 (stereo unspecified)	3
Cc1cc(N2CCCC2=O)cc(C)c1CN1C(=O)c2ccccc2C1=O	-24
COCC(=O)Nc1nc(-c2ccccc2)ns1	-18
COc1ccc(N2CCN(Cc3nc4c(c(=O)[nH]c(=O)n4C)n3CC(C)=O)CC2)cc1	0
CCOc1cc(C2NC(=O)N(C)C(C)=C2C(=O)OC)cc(Br)c1O (stereo unspecified)	6
CCOC(=O)N1CCN(c2cc3[nH]c(=S)[nH]c3cc2F)CC1	10
Cn1cnc2c1c(=O)[nH]c(=O)n2C	2
COCCn1nnnc1C(c1ccccc1OC)N1CCc2ccccc2C1 (stereo unspecified)	-1
COc1ccccc1-n1c(=O)oc2ccc(Cl)cc2c1=O	11
Cc1ccc(-n2c(Cn3cnc4ccccc43)nnc2SCC(=O)O)cc1	-3
O=C(NC(=O)c1ccc(Cl)cc1)Nc1cc(N2CCCCC2)ncn1	1
Cc1sc2ncnc(OCC(=O)N3CCN(S(=O)(=O)c4ccccc4)CC3)c2c1C	-1
Cc1nc2ccc(C(=O)O)cc2c2c1CC(C)S2 (stereo unspecified)	-7
CCn1cc(C(=O)NCCC2=CCCCC2)c(=O)c2cc(S(=O)(=O)N(C)C)ccc21	6
CC(C)(C)NC(=O)C(c1ccco1)N(C(=O)Cn1nnc(-c2ccc(F)cc2)n1)c1ccccc1F (stereo unspecified)	-2
Cc1ccc(-c2nnc(N(C)C(=O)c3ccccn3)s2)cn1	2
CCC(c1nnc(SCC(=O)Nc2ccc(C(=O)Nc3ccccc3OC)cc2)o1)N(C)C (stereo unspecified)	-7
SMILES	Ecoli WT growth
C=CCOc1nc2c(c(=O)n(C)c(=O)n2C)n1Cc1c(Cl)cccc1Cl	-5
O=S(=O)(c1ccc(F)cc1)N1CCC(N2CCN(c3ccccc3)CC2)CC1	-23
COc1ccc(S(=O)(=O)N(Cc2ccccc2)Cc2nc(-c3ccccc3)no2)cc1	-18
C=CCSc1nnc(NC(=O)c2cccc(S(=O)(=O)N3CCOCC3)c2)s1	1
CCCCN(CCCC)CCCOC(=O)c1ccc(N)cc1	4
CCn1cc(C(=O)O)c(=O)c2cnc(N3CCNCC3)nc21	45*
CC1CCc2cc(F)cc3c(=O)c(C(=O)O)cn1c23 (stereo unspecified)	44*
CCn1cc(C(=O)O)c(=O)c2cc(F)c(N3CCN(C(=O)Nc4ccccc4)CC3)cc21	63*
CCn1cc(C(=O)OCc2ccc(F)cc2)c(=O)c2ccc(C)nc21	-8
CC(=O)c1cc(F)c(N2CCN(C(=O)Cc3ccccc3)CC2)cc1C	0
CCOc1cc(C(=O)N2CCOCC2)ccc1OCc1ccccc1	-16
COc1cc(OC)cc(C(=O)N2c3ccc(F)cc3CCC2C)c1 (stereo unspecified)	1
COc1ccccc1NC(=O)C(C)NS(=O)(=O)c1ccccc1 (stereo unspecified)	-16
CNC(=O)c1cc2c(=O)n3cccc(C)c3nc2n(C(C)C)c1=N	-21
Cc1cc(C(=O)OCC(=O)N2c3ccccc3CC2C)c(C)o1 (stereo unspecified)	1
O=S(=O)(CCOc1ccccc1)c1nc2ccccc2[nH]1	-7
O=c1[nH]c(NCc2ccccc2)nc2c1CCCC2	1
CC1(C2(O)CC(c3ccccc3)ON2)CCCCC1 (stereo unspecified)	9
Cc1cc(S(=O)(=O)N2CCN(c3ncccn3)CC2)ccc1-n1cnnn1	0
COC(=O)c1cccc(Oc2nc3c(c(=O)n(C)c(=O)n3C)n2C(C)C)c1	7
CCCCS(=O)(=O)Nc1ccc(Cc2ccncc2)cc1	-15
Nc1nncn1C(=O)CCCOc1ccc(Cl)cc1Cl	4
O=C(CCN1CCN(c2ccccc2F)CC1)Nc1ccc2c(c1)OCO2	-21
CCN1CCN(C(=O)Nc2cccc(C(F)(F)F)c2)CC1	-11
CCOC(=O)C1(CC)NC(c2cccc(F)c2)C2C(=O)N(CC)C(=O)C21 (stereo unspecified)	-3
SMILES	Ecoli WT growth
CC1(C)Cc2ccccc2C(N)=C1C#N	10
O=C(CSc1ccccc1C(=O)NCCCN1CCCC1=O)NCc1ccco1	-1
Cc1nn2c(=O)nc3sc4c(c3c2[nH]c1=O)CCCC4	-10
O=C1CC(c2cccs2)c2cc3c(cc2N1)OCCO3 (stereo unspecified)	-16
Cc1cc(=O)oc2ccc(OCC(=O)N(Cc3ccc(F)cc3)Cc3ccco3)cc12	9
N#CC1=C(N)OC2=C(C(=O)CCC2)C1Cc1ccccc1 (stereo unspecified)	-16
CCN(CC)S(=O)(=O)c1ccc(F)c(C(=O)NCCC(C)C)c1	-4
CCn1c(COc2ccc3c(c2)CCCC3)nnc1SCC(=O)Nc1nccs1	3
CCN1CCN(C(=O)c2cn(CC)c3ccc(S(=O)(=O)N(C)C)cc3c2=O)CC1	5
O=C1CC(C2CCCO2)C(=O)N1Cc1ccccc1 (stereo unspecified)	-3
N#CC1(c2ccccc2)CCC(=NO)CC1 (stereo unspecified)	4
CC(=O)NC(C)C(=O)OCc1ccc(Cl)cc1Cl (stereo unspecified)	-5
COc1cc2nc(N3CCNCC3)nc(N)c2cc1OC	-16
O=C(NCc1cccnc1)C1c2ccccc2C(=O)N1Cc1ccco1 (stereo unspecified)	4
CC(C)(CSc1nncn1N)NS(=O)(=O)c1ccc(Cl)cc1	-1
COC(=O)c1sc(N2C(=O)C(O)=C(C(=O)c3ccc(C)o3)C2c2ccc(F)cc2)nc1C (stereo unspecified)	3
CCOC(=O)N1CCN(Cc2nc(N)nc(Nc3ccc(Oc4ccccc4)cc3)n2)CC1	-19
CCC(=O)N1CCN(c2ccccc2NC(=O)COc2ccccc2Cl)CC1	-2
CCn1cc(C(=O)NCc2ccco2)c(=O)c2cc(F)c(N3CCN(C(=O)c4ccco4)CC3)cc21	10
O=C(CCn1c(=S)[nH]c2cc3c(cc2c1=O)OCO3)N1CCN(C2CCCCC2)CC1	8
